Experimental data published in ChEMBL document CHEMBL3352014, “Effect of acyclic monoterpene alcohols and their derivatives on TRP channels” (Bioorg Med Chem Lett, 2014).
pEC50, pIC50: −log10 of the molar value.

How the values were obtained:
[1] = target: T1, Transient receptor potential cation channel subfamily A member 1 (Rattus norvegicus, UniProt Q6RI86); experiment: Agonist activity at rat TRPA1 expressed in HEK293 cells assessed as increase in intracellular Ca2+ concentration by Fluo-4-AM dye based spectrofluorimetry; type: cell-based
T1 sequence (Q6RI86 whole entry): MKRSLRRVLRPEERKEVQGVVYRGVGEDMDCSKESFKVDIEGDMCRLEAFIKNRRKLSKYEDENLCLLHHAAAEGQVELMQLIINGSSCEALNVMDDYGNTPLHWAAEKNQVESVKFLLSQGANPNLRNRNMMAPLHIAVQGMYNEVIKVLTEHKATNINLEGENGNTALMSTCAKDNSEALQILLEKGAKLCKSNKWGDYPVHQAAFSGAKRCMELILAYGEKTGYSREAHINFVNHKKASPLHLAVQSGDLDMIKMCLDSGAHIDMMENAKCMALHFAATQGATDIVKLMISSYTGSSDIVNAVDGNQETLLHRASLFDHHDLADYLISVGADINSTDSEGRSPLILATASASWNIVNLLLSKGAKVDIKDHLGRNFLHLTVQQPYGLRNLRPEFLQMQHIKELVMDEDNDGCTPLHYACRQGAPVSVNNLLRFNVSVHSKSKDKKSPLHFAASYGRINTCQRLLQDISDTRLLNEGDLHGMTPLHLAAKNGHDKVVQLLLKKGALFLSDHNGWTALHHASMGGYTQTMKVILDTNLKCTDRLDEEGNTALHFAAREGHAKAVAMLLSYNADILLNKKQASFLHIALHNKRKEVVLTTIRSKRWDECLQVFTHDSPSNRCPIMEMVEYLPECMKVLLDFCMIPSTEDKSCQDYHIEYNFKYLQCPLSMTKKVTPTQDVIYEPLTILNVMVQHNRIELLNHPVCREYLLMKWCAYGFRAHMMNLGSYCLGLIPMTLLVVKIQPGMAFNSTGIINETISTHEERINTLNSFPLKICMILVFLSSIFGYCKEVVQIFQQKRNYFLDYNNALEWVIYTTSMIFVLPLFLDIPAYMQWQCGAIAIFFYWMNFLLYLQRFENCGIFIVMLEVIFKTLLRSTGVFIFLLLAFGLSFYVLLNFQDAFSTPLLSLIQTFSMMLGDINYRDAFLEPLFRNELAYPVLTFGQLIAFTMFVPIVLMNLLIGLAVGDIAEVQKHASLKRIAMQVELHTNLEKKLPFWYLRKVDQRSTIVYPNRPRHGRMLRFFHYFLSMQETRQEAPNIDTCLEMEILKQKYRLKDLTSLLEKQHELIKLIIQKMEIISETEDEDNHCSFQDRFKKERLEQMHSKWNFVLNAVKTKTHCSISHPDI

[2] = target: T1, Transient receptor potential cation channel subfamily A member 1; experiment: Antagonist activity against rat TRPA1 expressed in HEK293 cells assessed as inhibition of AITC-induced increase in intracellular Ca2+ concentration by Fluo-4-AM dye based spectrofluorimetry; type: cell-based
[3] = target: Transient receptor potential cation channel subfamily M member 8 (Rattus norvegicus) (UniProt Q8R455); experiment: Agonist activity at rat TRPM8 expressed in HEK293 cells assessed as increase in intracellular Ca2+ concentration by Fluo-4-AM dye based spectrofluorimetry relative to ionomycin; type: cell-based
Transient receptor potential cation channel subfamily M member 8 (Rattus norvegicus), sequence (Q8R455 whole entry, looked up): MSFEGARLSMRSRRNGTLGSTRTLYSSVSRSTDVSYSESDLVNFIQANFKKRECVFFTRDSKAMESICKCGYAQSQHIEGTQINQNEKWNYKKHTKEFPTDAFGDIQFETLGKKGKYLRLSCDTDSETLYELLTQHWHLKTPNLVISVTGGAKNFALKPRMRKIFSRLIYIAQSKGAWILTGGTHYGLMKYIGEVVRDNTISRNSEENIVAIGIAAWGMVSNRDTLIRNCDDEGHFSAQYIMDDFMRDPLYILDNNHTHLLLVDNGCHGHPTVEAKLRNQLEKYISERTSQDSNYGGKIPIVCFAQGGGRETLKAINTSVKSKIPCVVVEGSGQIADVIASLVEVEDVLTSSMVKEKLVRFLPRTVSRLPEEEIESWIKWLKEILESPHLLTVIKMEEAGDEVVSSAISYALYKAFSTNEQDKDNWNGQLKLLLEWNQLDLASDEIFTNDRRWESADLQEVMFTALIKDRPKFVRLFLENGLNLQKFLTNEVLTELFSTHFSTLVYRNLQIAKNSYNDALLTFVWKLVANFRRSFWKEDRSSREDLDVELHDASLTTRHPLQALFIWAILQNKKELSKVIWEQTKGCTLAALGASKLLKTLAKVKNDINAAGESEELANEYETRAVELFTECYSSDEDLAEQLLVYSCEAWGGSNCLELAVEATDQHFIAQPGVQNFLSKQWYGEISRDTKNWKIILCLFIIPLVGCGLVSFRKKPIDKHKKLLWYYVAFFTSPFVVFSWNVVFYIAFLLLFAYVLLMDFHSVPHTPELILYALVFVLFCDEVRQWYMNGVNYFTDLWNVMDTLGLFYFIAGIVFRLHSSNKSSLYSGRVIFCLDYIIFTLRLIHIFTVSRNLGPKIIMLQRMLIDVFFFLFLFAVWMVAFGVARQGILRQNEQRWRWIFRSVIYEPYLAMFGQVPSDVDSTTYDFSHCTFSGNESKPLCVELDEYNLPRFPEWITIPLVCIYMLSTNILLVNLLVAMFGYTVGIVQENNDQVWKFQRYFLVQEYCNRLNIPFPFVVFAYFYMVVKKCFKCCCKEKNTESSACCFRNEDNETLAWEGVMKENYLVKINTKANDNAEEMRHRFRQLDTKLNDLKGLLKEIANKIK
Method in brief: (§1)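 Same stably transfected HEK293 Fluo-4 calcium assay: human TRPV1, rat TRPM8. Tyrode's buffer pH 7.4, 25 °C, ex 488/em 516 nm. Efficacy is the compound-evoked [Ca2+]i rise normalized to the maximal Ca2+ influx from 4 µM ionomycin. Means of at least 3 determinations.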

[4] = target: Transient receptor potential cation channel subfamily M member 8 (Rattus norvegicus, UniProt Q8R455); experiment: Antagonist activity against rat TRPM8 expressed in HEK293 cells assessed as inhibition of icilin-induced increase in intracellular Ca2+ concentration by Fluo-4-AM dye based spectrofluorimetry; type: cell-based
Transient receptor potential cation channel subfamily M member 8 (Rattus norvegicus, UniProt Q8R455), sequence (Q8R455 whole entry): as the sequence (Q8R455 whole entry, looked up) above

[5] = target: T2, Transient receptor potential cation channel subfamily V member 1 (Homo sapiens, UniProt Q8NER1); experiment: Agonist activity at human TRPV1 expressed in HEK293 cells assessed as increase in intracellular Ca2+ concentration by Fluo-4-AM dye based spectrofluorimetry relative to ionomycin; type: cell-based; method in brief: as §1
T2 sequence (Q8NER1 whole entry): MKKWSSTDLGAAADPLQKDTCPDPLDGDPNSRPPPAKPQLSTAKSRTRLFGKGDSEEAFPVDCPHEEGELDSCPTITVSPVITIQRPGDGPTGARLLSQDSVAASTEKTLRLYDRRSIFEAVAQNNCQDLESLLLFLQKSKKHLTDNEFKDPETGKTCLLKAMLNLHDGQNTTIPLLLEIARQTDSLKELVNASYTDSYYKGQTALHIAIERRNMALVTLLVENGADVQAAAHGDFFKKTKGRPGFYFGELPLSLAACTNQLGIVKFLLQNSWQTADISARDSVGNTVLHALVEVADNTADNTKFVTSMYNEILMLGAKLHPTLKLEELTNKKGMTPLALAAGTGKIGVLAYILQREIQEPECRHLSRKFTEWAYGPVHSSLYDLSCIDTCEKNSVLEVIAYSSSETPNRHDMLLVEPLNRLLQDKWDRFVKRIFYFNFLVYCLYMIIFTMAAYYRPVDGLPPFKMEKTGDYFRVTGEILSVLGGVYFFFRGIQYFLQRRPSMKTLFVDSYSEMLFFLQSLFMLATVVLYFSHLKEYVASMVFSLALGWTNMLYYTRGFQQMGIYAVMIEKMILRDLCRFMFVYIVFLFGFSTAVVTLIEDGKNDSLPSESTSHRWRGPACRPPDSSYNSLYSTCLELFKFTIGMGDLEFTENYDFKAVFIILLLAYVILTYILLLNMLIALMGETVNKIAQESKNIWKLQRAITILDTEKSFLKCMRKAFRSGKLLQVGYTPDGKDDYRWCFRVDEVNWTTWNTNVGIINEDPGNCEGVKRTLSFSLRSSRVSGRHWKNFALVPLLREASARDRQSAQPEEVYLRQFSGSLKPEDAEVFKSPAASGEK

[6] = target: T2, Transient receptor potential cation channel subfamily V member 1; experiment: Antagonist activity against human TRPV1 expressed in HEK293 cells assessed as inhibition of capsaicin-induced increase in intracellular Ca2+ concentration by Fluo-4-AM dye based spectrofluorimetry; type: cell-based
[7] = target: T2, Transient receptor potential cation channel subfamily V member 1; experiment: Agonist activity at human TRPV1 expressed in HEK293 cells assessed as increase in intracellular Ca2+ concentration by Fluo-4-AM dye based spectrofluorimetry; type: cell-based
Method in brief: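 HEK293 stably expressing human TRPV1 or rat TRPM8, grown in EMEM with non-essential amino acids, 10% FBS, 2 mM glutamine, 37 °C, 5% CO2. Fluo-4-AM loaded 1 h at room temperature; cells in Tyrode's buffer pH 7.4, about 100,000 per stirred cuvette. Fluorescence (ex 488/em 516 nm) read at 25 °C before and after various compound concentrations. EC50 from sigmoidal variable-slope fit; at least 3 determinations.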

[8] = target: Transient receptor potential cation channel subfamily A member 1 (Homo sapiens) (UniProt O75762); experiment: Antagonist activity against TRPA1 (unknown origin) assessed as reduction in H2O2-induced receptor activation at 400 uM
[9] = target: T3, Transient receptor potential cation channel subfamily M member 8 (Homo sapiens, UniProt Q7Z2W7); experiment: Agonist activity at TRPM8 (unknown origin) relative to untreated control
Target sequence in this assay (Q7Z2W7 whole entry, looked up): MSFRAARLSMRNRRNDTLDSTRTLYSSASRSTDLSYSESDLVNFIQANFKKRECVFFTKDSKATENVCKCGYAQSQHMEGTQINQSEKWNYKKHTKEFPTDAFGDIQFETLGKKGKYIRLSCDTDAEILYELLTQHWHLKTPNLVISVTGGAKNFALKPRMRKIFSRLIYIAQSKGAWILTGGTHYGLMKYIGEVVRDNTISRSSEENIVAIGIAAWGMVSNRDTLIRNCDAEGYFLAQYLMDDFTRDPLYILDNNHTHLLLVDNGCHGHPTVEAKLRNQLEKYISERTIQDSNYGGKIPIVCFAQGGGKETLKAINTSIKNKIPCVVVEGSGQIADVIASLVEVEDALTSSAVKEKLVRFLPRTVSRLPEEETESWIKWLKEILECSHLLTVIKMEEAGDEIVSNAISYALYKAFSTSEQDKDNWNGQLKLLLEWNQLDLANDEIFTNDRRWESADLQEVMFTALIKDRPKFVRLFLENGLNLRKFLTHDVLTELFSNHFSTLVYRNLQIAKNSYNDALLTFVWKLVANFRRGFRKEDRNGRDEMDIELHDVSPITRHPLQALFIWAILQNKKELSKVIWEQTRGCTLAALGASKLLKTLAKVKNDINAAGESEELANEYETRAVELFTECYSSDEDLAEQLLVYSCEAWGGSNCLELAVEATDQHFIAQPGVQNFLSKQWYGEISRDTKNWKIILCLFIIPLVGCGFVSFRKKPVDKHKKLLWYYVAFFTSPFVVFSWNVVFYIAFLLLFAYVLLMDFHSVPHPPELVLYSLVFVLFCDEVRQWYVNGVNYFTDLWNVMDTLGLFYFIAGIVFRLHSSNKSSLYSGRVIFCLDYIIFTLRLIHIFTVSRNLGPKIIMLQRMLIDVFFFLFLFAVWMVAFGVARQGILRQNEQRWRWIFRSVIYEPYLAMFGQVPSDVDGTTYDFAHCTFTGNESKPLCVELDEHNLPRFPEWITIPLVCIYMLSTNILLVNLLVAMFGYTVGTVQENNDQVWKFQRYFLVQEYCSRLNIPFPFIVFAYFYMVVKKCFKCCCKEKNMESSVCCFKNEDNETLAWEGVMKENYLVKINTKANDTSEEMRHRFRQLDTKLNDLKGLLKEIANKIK

[10] = target: T3, Transient receptor potential cation channel subfamily M member 8; experiment: Agonist activity at TRPM8 (unknown origin)
Target sequence in this assay (Q7Z2W7 whole entry): as the sequence (Q7Z2W7 whole entry, looked up) above

pEC50 [1] | pIC50 [2] | Efficacy [3] | pIC50 [4] | Efficacy [5] | pIC50 [6] | pEC50 [7] | inhibition [8] | Efficacy [9] | pEC50 [10] | SMILES
5.62 | 5.85 | < 10% | < 4.00 | < 10% | < 4.00 |  |  |  |  | CC(C)=CCC/C(C)=C/COC(=O)c1cccc(C)c1
6.21 | 6.32 | < 10% | < 4.00 | 21.2% | 6.15 | 5.60 |  |  |  | CC(C)=CCC/C(C)=C/CNC(=O)Nc1cccc(Cl)c1
7.74 | 7.54 | < 10% | < 4.00 | 15.8% | < 4.00 | 5.19 |  |  |  | CC(C)=CCC/C(C)=C\CNC(=O)Oc1ccc(C(C)(C)C)cc1
< 4.00 | < 4.00 | < 10% | < 4.00 | < 10% | < 4.00 |  |  |  |  | CC(C)=CCCC(C)CCO (racemic) [CITRONELLOL]
6.55 | 6.06 | < 10% | < 4.00 | < 10% | < 4.00 |  |  |  |  | CC(C)=CCCC(C)CCOC(=O)c1ccc(C)cc1 (configuration not stated)
7.03 | 6.96 | < 10% | 5.92 | < 10% | < 4.00 |  |  |  |  | CC(C)=CCC/C(C)=C\COC(=O)c1ccc(C)cc1
6.80 | 6.47 | < 10% | < 4.00 | < 10% | < 4.00 |  |  |  |  | CC(C)=CCCC(C)CCOC(=O)CCc1ccccc1 (configuration not stated)
4.91 | < 4.00 | < 10% | < 4.00 | < 10% | < 4.00 |  | 70% |  |  | CC(=O)OCCC(C)CCC=C(C)C (configuration not stated) [CITRONELLYL ACETATE]
6.96 | 6.96 | < 10% | 6.54 | < 10% | < 4.00 |  |  |  |  | CC(C)=CCC/C(C)=C\COC(=O)CCc1ccccc1
7.00 | 6.03 | < 10% | < 4.00 | < 10% | < 4.00 |  |  |  |  | CC(C)=CCC/C(C)=C\COC(=O)Cc1cccc(I)c1
7.04 | 6.24 | < 10% | < 4.00 | 21.9% | 4.11 | 5.06 |  |  |  | CC(C)=CCC/C(C)=C/CNC(=O)Nc1ccc(C(C)(C)C)cc1
4.93 | < 4.00 | < 10% | < 4.00 | < 10% | < 4.00 |  |  |  |  | CC(C)=CCC/C(C)=C\CO [NEROL]
4.59 | 4.67 | < 10% | < 4.00 | < 10% | < 4.00 |  |  |  |  | CC(=O)OC/C=C(\C)CCC=C(C)C [GERANYL ACETATE]
7.35 | 7.42 | < 10% | 4.06 | 22.4% | 4.03 | 4.97 |  |  |  | CC(C)=CCC/C(C)=C/CNC(=O)Oc1ccc(C(C)(C)C)cc1
6.85 | 6.85 | < 10% | 4.51 | < 10% | < 4.00 |  |  |  |  | CC(C)=CCC/C(C)=C\COC(=O)c1cccc(C)c1
7.80 | 7.89 | < 10% | 6.12 | < 10% | < 4.00 |  |  |  |  | CC(C)=CCC/C(C)=C\COC(=O)Cc1ccc(Cl)cc1
6.59 | 6.47 | < 10% | < 4.00 | < 10% | < 4.00 |  |  |  |  | CC(C)=CCC/C(C)=C\COC(=O)c1ccc(C#N)cc1
4.88 | 4.68 | < 10% | < 4.00 | < 10% | < 4.00 |  |  |  |  | CC(=O)OC/C=C(/C)CCC=C(C)C [NERYL ACETATE]
 |  | < 10% | 5.24 | < 10% | < 4.00 |  |  |  |  | CC(C)=CCC/C(C)=C/COC(=O)Cc1ccc(C)cc1
 |  | < 10% | 5.62 | < 10% | < 4.00 |  |  |  |  | CC(C)=CCCC(C)CCOC(=O)Cc1ccc(C)cc1 (configuration not stated)

pEC50 [1] | pIC50 [2] | Efficacy [3] | pIC50 [4] | Efficacy [5] | pIC50 [6] | pEC50 [7] | inhibition [8] | Efficacy [9] | pEC50 [10] | SMILES
5.12 | 5.13 | < 10% | 5.26 | 10.5% | < 4.00 | 4.79 |  |  |  | CC(C)=CCC/C(C)=C/CNC(=O)CCc1ccccc1
6.92 | 6.89 | < 10% | < 4.00 | < 10% | < 4.00 |  |  |  |  | CC(C)=CCC/C(C)=C/COC(=O)Cc1ccc(Cl)cc1
5.18 | 4.86 | < 10% | 5.66 | < 10% | < 4.00 |  |  |  |  | CC(C)=CCC/C(C)=C\CNC(=O)CCc1ccccc1
 |  | < 10% | 6.08 | < 10% | < 4.00 |  |  |  |  | CC(C)=CCCC(C)CCOC(=O)Cc1ccc(Cl)cc1 (configuration not stated)
6.37 | 6.39 | < 10% | 6.15 | 20.1% | 6.42 | 5.77 |  |  |  | CC(C)=CCC/C(C)=C\CNC(=O)Nc1cccc(Cl)c1
 | < 4.00 | < 10% | < 4.00 | < 10% | < 4.00 |  |  | 28% | 2.23 | CC(C)=CCC/C(C)=C/CO [GERANIOL]
 |  | < 10% | 6.55 | < 10% | < 4.00 |  |  |  |  | CC(C)=CCC/C(C)=C\COC(=O)Cc1ccc(C)cc1
7.09 | 6.74 | < 10% | < 4.00 | < 10% | < 4.00 |  |  |  |  | CC(C)=CCC/C(C)=C\COC(=O)Cc1ccc2ccccc2c1
6.29 | 6.42 | < 10% | < 4.00 | 13.2% | < 4.00 | 5.10 |  |  |  | COc1ccc(CC(=O)OC/C=C(\C)CCC=C(C)C)cc1
6.85 | 6.59 | < 10% | 5.01 | < 10% | < 4.00 |  |  |  |  | COc1ccc(CC(=O)OC/C=C(/C)CCC=C(C)C)cc1
4.92 | < 4.00 | < 10% | < 4.00 | < 10% | < 4.00 |  |  |  |  | CC(C)=CCC/C(C)=C/COC(=O)c1cc(C(F)(F)F)cc(C(F)(F)F)c1
6.00 | 6.03 | < 10% | 5.66 | 57.9% | 6.28 | 6.37 |  |  |  | CC(C)=CCC/C(C)=C\CNC(=O)Cc1ccc(Cl)cc1
6.41 | 6.77 | < 10% | < 4.00 | 27.7% | < 4.00 | 5.40 |  |  |  | CC(C)=CCC/C(C)=C/COC(=O)CCc1ccccc1
6.32 | 6.14 | < 10% | < 4.00 | < 10% | < 4.00 |  |  |  |  | CC(C)=CCC/C(C)=C/COC(=O)c1ccc(C#N)cc1
7.39 | 6.54 | < 10% | < 4.00 | 24% | 4.13 | 5.11 |  |  |  | CC(C)=CCC/C(C)=C\COC(=O)Nc1ccc(C(C)(C)C)cc1
5.31 | 4.93 | < 10% | < 4.00 | 36% | 5.00 | 5.32 |  |  |  | CC(C)=CCC/C(C)=C/CNC(=O)NC1CCCCC1
5.92 | 5.85 | < 10% | 5.42 | 57.5% | 6.05 | 5.96 |  |  |  | CC(C)=CCC/C(C)=C/CNC(=O)Cc1ccc(Cl)cc1
6.48 | 6.00 | < 10% | < 4.00 | 17.6% | < 4.00 | 5.22 |  |  |  | CC(C)=CCC/C(C)=C/COC(=O)c1ccc(C)cc1
5.58 | 5.36 | < 10% | 4.52 | 50.1% | 4.80 | 5.05 |  |  |  | CC(C)=CCC/C(C)=C\CNC(=O)NC1CCCCC1
